Experimental data as given in PubChem BioAssay.
Activity calls are given as the source filed them.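 The calls were made as follows, unless noted: active = viability at or under a set limit in both replicates, limit being median viability minus 3 SD (cut at about 48% in these data, passing the limit was not always enough); inconclusive = at or under the limit in just one replicate; inactive = at or above the limit in both replicates.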

What was measured:
[1] = reducers of endogenous Her2 protein level, primary screen, SKBR3 breast tumor cells, AlphaScreen, ATP viability (AID 461;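 active = Her2 level under about 52% in both replicate screens, with viability over 70% of control, limit read from the data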;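 as to Her2 level: lower value means less Her2 protein in the cells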;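 as to viability: percent of carrier control wells set as 100% viability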); conditions: 18-24 h, measured here: SKBR3 viability, ATP luminescence, at 10 µM
[2] = molecular target: Receptor tyrosine-protein kinase erbB-2 (Homo sapiens) (UniProt P04626); test: as above; conditions: 18-24 h, at 10 µM, stronger effect = lower value
[3] = SK-BR-3 cell growth inhibitors, pilot screen, 24 h, human (AID 572;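 active = viability at or below 10% of carrier control in both of two separate runs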;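 also: compound exposure lasted between 18 and 24 h rather than exactly 24 h; 100% = carrier-treated control wells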); conditions: SK-BR-3 viability, CellTiter-Glo luminescence, at 10 µM, stronger effect = lower value
[4] = HUVEC growth inhibition – cell-based, human, primary screen (AID 575;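 active = viability at or below 30% in both replicate assays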;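 also: 100% = median of untreated cell wells with 0.1% DMSO on each plate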); conditions: HUVEC proliferation, CellTiter-Glo luminescence, 72 h; at 10 µM; stronger effect = lower value
Procedure, shortened: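 System – primary HUVEC, no more than 12 passages · Medium – Low-serum (2% FBS) EBM, supplemented · Times – 72 h exposure, 37 °C, 5% CO2, 30 min RT equilibration · Measured by – luminescent ATP assay · Read-out – % viability relative to median vehicle-well signal on each plate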

[5] = growth inhibitors of H69AR lung tumor, primary screen, human, duplicate replicates (AID 580); conditions: H69AR lung tumor cells viability, ATP luminescence, 72 h; at 10 µM; stronger effect = lower value;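 also: 100% = mean luminescence of untreated wells and 0% = no signal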
[6] = reversal of MRP1-mediated doxorubicin resistance, pilot screen, H69AR cells, doxorubicin co-treatment (AID 601;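 active = viability loss from added drug above about 55%, and viability with drug at most 40%, in both replicates, limit read from the data, passing the limit was not always enough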); conditions: CellTiter-Glo, 72 h, at 10 µM; for differential viability (reversal): stronger effect = higher value
[7] = 384-well plate pilot, post-Golgi transport modulator project, inhibition of yeast transport mutant growth (AID 636; in the data active = inhibition above about 31%); conditions: absorbance 615 nm, about 18 h, stronger effect = higher value
[8] = growth suppression of yeast trafficking mutant, preliminary HTS, modulators of trafficking downstream of Golgi apparatus project, 1536-format plate, OD 615 nm (AID 637; in the data active = inhibition above about 30%); conditions: yeast transport mutant growth, absorbance 615 nm, 18 h; stronger effect = higher value
[9] = H69AR cells + 2 uM doxorubicin, measured here: viability with 2 uM doxorubicin, stronger effect = lower value
[10] = H69AR cells, compound alone cytotoxicity

Sequence of Receptor tyrosine-protein kinase erbB-2 (Homo sapiens) (P04626 whole entry, looked up): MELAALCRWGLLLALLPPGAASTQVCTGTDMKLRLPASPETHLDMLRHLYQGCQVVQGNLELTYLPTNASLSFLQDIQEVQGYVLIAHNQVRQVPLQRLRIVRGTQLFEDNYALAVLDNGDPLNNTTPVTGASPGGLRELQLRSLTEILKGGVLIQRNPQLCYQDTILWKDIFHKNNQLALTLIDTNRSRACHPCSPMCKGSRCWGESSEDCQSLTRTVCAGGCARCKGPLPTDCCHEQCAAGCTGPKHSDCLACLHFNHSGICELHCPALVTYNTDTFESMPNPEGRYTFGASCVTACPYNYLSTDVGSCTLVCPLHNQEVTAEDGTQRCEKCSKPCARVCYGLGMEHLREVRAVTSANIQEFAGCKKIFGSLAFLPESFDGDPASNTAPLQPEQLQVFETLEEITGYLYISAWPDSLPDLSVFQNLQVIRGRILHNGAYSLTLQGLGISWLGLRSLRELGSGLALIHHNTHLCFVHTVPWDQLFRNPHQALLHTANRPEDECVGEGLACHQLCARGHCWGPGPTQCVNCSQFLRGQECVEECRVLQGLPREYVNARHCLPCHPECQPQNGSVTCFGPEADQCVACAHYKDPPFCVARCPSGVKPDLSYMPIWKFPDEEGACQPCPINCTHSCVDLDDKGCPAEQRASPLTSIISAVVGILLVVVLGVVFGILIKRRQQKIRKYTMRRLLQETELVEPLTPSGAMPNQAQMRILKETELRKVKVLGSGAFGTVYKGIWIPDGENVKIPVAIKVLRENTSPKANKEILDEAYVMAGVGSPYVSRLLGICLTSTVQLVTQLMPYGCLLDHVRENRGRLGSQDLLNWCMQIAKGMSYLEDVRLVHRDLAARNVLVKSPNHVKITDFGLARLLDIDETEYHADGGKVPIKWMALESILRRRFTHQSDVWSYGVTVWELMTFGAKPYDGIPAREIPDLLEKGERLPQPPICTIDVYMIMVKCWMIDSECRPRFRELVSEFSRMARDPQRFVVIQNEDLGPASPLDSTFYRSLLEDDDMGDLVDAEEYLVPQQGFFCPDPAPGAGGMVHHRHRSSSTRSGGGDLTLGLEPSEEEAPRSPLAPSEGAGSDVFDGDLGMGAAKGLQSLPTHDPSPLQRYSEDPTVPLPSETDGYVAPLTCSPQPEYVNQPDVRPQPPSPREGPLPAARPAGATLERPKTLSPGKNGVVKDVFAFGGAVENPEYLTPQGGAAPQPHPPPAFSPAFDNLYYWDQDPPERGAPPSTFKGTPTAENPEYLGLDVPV

| Compound | viability [1] [%] | Her2 level [2] | viability [3] | viability [4] | viability [5] | differential viability (reversal) ([6]; H69AR cells + 2 uM doxorubicin) | viability [6, 9] [%] | viability [6, 10] [%] | inhibition [7] | inhibition [8] |
| --- | --- | --- | --- | --- | --- | --- | --- | --- | --- | --- |
| CC(C)[C@H](NC(=O)NC1CCCC1)C(=O)O | 103 | 97.5% (inactive) | 103% (inactive) | 87.9% (inactive) | 104% (inactive) | 15.2% (inactive) | 89 | 104 | -0.52% (inactive) | -9.34% (inactive) |
| O=c1[nH]c2ccccc2nc1NCCN1CCOCC1 | 97.5 | 87.5% (inactive) | 97.5% (inactive) | 114% (inactive) | 97.1% (inactive) | 7.97% (inactive) | 89.1 | 97.1 | -0.79% (inactive) | 3.93% (inactive) |
| Cc1ccc(S(=O)(=O)N2CCN(S(C)(=O)=O)C2c2ccccc2)cc1 (stereo not given) | 82 | 96% (inactive) | 82% (inactive) | 103% (inactive) | 94.4% (inactive) | -12% (inactive) | 106 | 94.4 | 0.13% (inactive) | 0% (inactive) |
| CCn1c(SCC(=O)c2ccc3c(c2)OCCO3)nnc1-c1ccco1 | 102 | 95% (inactive) | 102% (inactive) | 111% (inactive) | 98.6% (inactive) | 0.66% (inactive) | 97.9 | 98.6 | -4% (inactive) | -0.65% (inactive) |
| Cc1nc(NS(=O)(=O)c2ccccc2)sc1NC(=O)OC(C)C | 97 | 106% (inactive) | 97% (inactive) | 90.3% (inactive) | 99.9% (inactive) | 1.17% (inactive) | 98.7 | 99.9 | -3.29% (inactive) | -12.5% (inactive) |
| O=C(Cn1nnc(-c2cc(Cl)ccc2-n2cnnn2)n1)N1CCCc2ccccc21 | 116 | 99.5% (inactive) | 116% (inactive) | 95.7% (inactive) | 96.4% (inactive) | 9.45% (inactive) | 87 | 96.4 | -2.47% (inactive) | 10.8% (inactive) |
| CCOC(=O)CSc1nc2cc(C(=O)NCc3ccco3)ccc2c(=O)n1-c1ccc(F)cc1 | 86.5 | 105% (inactive) | 86.5% (inactive) | 71.4% (inactive) | 87.5% (inactive) | 12% (inactive) | 75.6 | 87.5 | -0.93% (inactive) | 12.8% (inactive) |
| Cc1cc(NCCN2CCCCC2)n2c(nc3ccccc32)c1C#N | 87.5 | 65.5% (inactive) | 87.5% (inactive) | 96.2% (inactive) | 85.1% (inactive) | -7.47% (inactive) | 92.6 | 85.1 | -5.6% (inactive) | 4.1% (inactive) |
| Cn1c(=O)oc2cc(S(=O)(=O)NCCC(=O)N3CCc4ccccc4C3)ccc21 | 102 | 87.5% (inactive) | 102% (inactive) | 96.6% (inactive) | 99.3% (inactive) | 7.68% (inactive) | 91.6 | 99.3 | -8.36% (inactive) | 6.19% (inactive) |
| Cc1csc(NC(=O)CSc2nsc(SCC(=O)Nc3nc(C)cs3)c2C#N)n1 | 94.5 | 69% (inactive) | 94.5% (inactive) | 58.7% (inactive) | 6.57% (active) | -1.3% (inactive) | 7.88 | 6.57 | -6.67% (inactive) | -1.43% (inactive) |
| CC1=CC2=C(OC1N(C)C)c1cccc3cccc(c13)C2=O (stereo not given) | 106 | 65% (inactive) | 106% (inactive) | 83% (inactive) | 78.5% (inactive) | -0.375% (inactive) | 78.9 | 78.5 | 2.21% (inactive) | 6.17% (inactive) |
| CCOc1ccccc1CNC(=O)CCN1C(=O)COc2ccccc21 | 104 | 110% (inactive) | 104% (inactive) | 88.8% (inactive) | 92.9% (inactive) | 3.42% (inactive) | 89.5 | 92.9 | -1.15% (inactive) | -7% (inactive) |
| OCc1nc2ccccc2n1CC(O)Cn1ccc2ccccc21 (stereo not given) | 97.5 | 116% (inactive) | 97.5% (inactive) | 69.6% (inactive) | 85.2% (inactive) | -15.4% (inactive) | 101 | 85.2 | -1.97% (inactive) | 8.36% (inactive) |
| CN(C)c1ccc(/C(=N\O)c2ccccc2)cc1 | 98.5 | 114% (inactive) | 98.5% (inactive) | 93.9% (inactive) | 92.8% (inactive) | 2.59% (inactive) | 90.3 | 92.8 | 0.13% (inactive) | -13.5% (inactive) |
| Cc1c(Cl)cccc1N1C(=O)c2ccccc2C1=O | 89.5 | 85.5% (inactive) | 89.5% (inactive) | 99.5% (inactive) | 111% (inactive) | 2.93% (inactive) | 108 | 111 | -4.86% (inactive) | -2.3% (inactive) |
| c1ccc(N=P(c2nc3ccccc3o2)(N2CCOCC2)N2CCOCC2)cc1 | 119 | 89.5% (inactive) | 119% (inactive) | 104% (inactive) | 91.4% (inactive) | 1.96% (inactive) | 89.4 | 91.4 | -4.27% (inactive) | 7.26% (inactive) |
| O=C(C1CCC1)N1CCc2cc(S(=O)(=O)Nc3ccc4c(c3)OCO4)ccc21 | 85.5 | 76% (inactive) | 85.5% (inactive) | 70.1% (inactive) | 91.6% (inactive) | 17.8% (inactive) | 73.8 | 91.6 | -6.27% (inactive) | -5.08% (inactive) |
| CCCOc1ccc(C2c3c(oc4ccccc4c3=O)C(=O)N2CCCN2CCOCC2)cc1 (stereo not given) | 84.5 | 77.5% (inactive) | 84.5% (inactive) | 90.3% (inactive) | 71.6% (inactive) | 0.68% (inactive) | 71 | 71.6 | -3.73% (inactive) | -4.26% (inactive) |
| Cc1ccc(CCNC(=O)C2CCN(S(=O)(=O)c3c(C)nn(C)c3C)CC2)cc1 | 103 | 115% (inactive) | 103% (inactive) | 114% (inactive) | 89% (inactive) | -7.15% (inactive) | 96.1 | 89 | -1.92% (inactive) | -2% (inactive) |
| CN(Cc1ccccc1)C(=O)c1ccc2c(c1)OCO2 | 101 | 97% (inactive) | 101% (inactive) | 88.2% (inactive) | 108% (inactive) | 17.7% (inactive) | 90.3 | 108 | -2.53% (inactive) | 4.43% (inactive) |
| CN1CCN(CCCNC(=O)C2CC(=O)N(C3CCCCC3)C2)CC1 (stereo not given) | 106 | 90% (inactive) | 106% (inactive) | 88.8% (inactive) | 91.4% (inactive) | -3.83% (inactive) | 95.2 | 91.4 | -4.47% (inactive) | 3.06% (inactive) |
| COc1cc(OC)cc(-c2nnc(Nc3nc4c(F)cccc4s3)o2)c1 | 95.5 | 74% (inactive) | 95.5% (inactive) | 5.89% (active) | 69.4% (inactive) | -17.9% (inactive) | 87.3 | 69.4 | -5.07% (inactive) | 13.4% (inactive) |
| CC(=O)Nc1ccc(OCC(O)Cn2nc(C)nc2C)cc1 (stereo not given) | 93 | 86.5% (inactive) | 93% (inactive) | 81.3% (inactive) | 91% (inactive) | -5.46% (inactive) | 96.5 | 91 | -1.67% (inactive) | -4.83% (inactive) |
| CN1C(=S)SC(C)(NO)C1(C)C (stereo not given) | 90 | 95.5% (inactive) | 90% (inactive) | 97% (inactive) | 104% (inactive) | 5.95% (inactive) | 98.4 | 104 | -0.27% (inactive) | -9.52% (inactive) |
| O=c1cc(CSc2ccccn2)c2ccccc2[nH]1 | 91.5 | 76% (inactive) | 91.5% (inactive) | 85.2% (inactive) | 93.1% (inactive) | 8.09% (inactive) | 85.1 | 93.1 | -4.46% (inactive) | 4.13% (inactive) |
| O=C(c1ccco1)N1CCN(C(=O)C2CCN(S(=O)(=O)c3cccc4nsnc34)CC2)CC1 | 98.5 | 102% (inactive) | 98.5% (inactive) | 104% (inactive) | 83.5% (inactive) | 8.47% (inactive) | 75 | 83.5 | -4.27% (inactive) | -1.48% (inactive) |
| Cc1ccc(N2C(=O)c3ccccc3C2O)nc1 (stereo not given) | 122 | 93% (inactive) | 122% (inactive) | 59.8% (inactive) | 53.6% (inactive) | 0.305% (inactive) | 53.3 | 53.6 | -0.13% (inactive) | -1.83% (inactive) |
| c1ccc2c(c1)CC(N1CCCCC1)c1ccccc1N2 (stereo not given) | 79.5 | 91% (inactive) | 79.5% (inactive) | 90.1% (inactive) | 91.5% (inactive) | 4.69% (inactive) | 86.8 | 91.5 | -1.82% (inactive) | -3.93% (inactive) |
